Data taken from ChEMBL document CHEMBL3244101, “2-, 3-, and 4-(alpha, alpha, beta, beta-tetrafluorophenethyl)benzylamines. A new class of antiarrhythmic agents” (J Med Chem, 1977).
The source made the active and inactive calls. No cut-off for these calls is given here.

What was measured:
[1] = system: Canis familiaris; assay: Antiarrhythmic activity in anesthetized acute myocardial infarction dog model assessed as normal ECG complexes at 2.5 mg/kg, iv administered 10 mins prior to infarction measured during 1-hr postinfarction period (reference value: 19%); format: functional, Canis lupus familiaris, Heart
Summary of the method: (§1)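 Sclerosing agent (tetrafluorohexachlorobutane) injected into the anterior descending coronary artery to produce a multifocal ventricular arrhythmia. Single iv dose 10 min before infarction. Segmented ECG tracings over the 1 h after infarction were scored as the percentage of complexes of sinus origin (normal). Saline controls were run alongside.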

[2] = system: Canis familiaris; assay: Antiarrhythmic activity in anesthetized acute myocardial infarction dog model assessed as normal ECG complexes at 1.25 mg/kg, iv administered 10 mins prior to infarction measured during 1-hr postinfarction period (reference value: 19%); format: functional, Canis lupus familiaris, Heart; summary of the method: as §1
[3] = system: Canis familiaris; assay: Antiarrhythmic activity in iv dosed anesthetized acute myocardial infarction dog model assessed as protection against ventricular arrhythmia development administered 10 mins prior to infarction measured during 1-hr postinfarction period; format: functional, Canis lupus familiaris, Heart; summary of the method: as §1
[4] = system: Canis familiaris; assay: Antiarrhythmic activity in anesthetized acute myocardial infarction dog model assessed as normal ECG complexes at 0.5 mg/kg, iv administered 10 mins prior to infarction measured during 1-hr postinfarction period (reference value: 19%); format: functional, Canis lupus familiaris, Heart; summary of the method: as §1
[5] = system: Canis familiaris; assay: Antiarrhythmic activity in anesthetized acute myocardial infarction dog model assessed as normal ECG complexes at 0.25 mg/kg, iv administered 10 mins prior to infarction measured during 1-hr postinfarction period (reference value: 19%); format: functional, Canis lupus familiaris, Heart; summary of the method: as §1
[6] = system: Canis familiaris; assay: Antiarrhythmic activity in anesthetized acute myocardial infarction dog model assessed as normal ECG complexes at 10 mg/kg, iv administered 10 mins prior to infarction measured during 1-hr postinfarction period (reference value: 19%); format: functional, Canis lupus familiaris, Heart; summary of the method: as §1
[7] = system: Canis familiaris; assay: Antiarrhythmic activity in anesthetized acute myocardial infarction dog model assessed as normal ECG complexes at 5 mg/kg, iv administered 10 mins prior to infarction measured during 1-hr postinfarction period (reference value: 19%); format: functional, Canis lupus familiaris, Heart; summary of the method: as §1
[8] = system: Canis familiaris; assay: Effect on cardiac conduction in anesthetized acute myocardial infarction dog model assessed as increase in PR interval at 2.5 mg/kg, iv administered 10 mins prior to infarction measured after 10 mins (reference value: 0 ms); format: functional, Canis lupus familiaris, Heart
[9] = system: Canis familiaris; assay: Effect on cardiac conduction in anesthetized acute myocardial infarction dog model assessed as increase in PR interval at 5 mg/kg, iv administered 10 mins prior to infarction measured after 10 mins (reference value: 0 ms); format: functional, Canis lupus familiaris, Heart
[10] = system: Canis familiaris; assay: Effect on cardiac conduction in anesthetized acute myocardial infarction dog model assessed as increase in PR interval at 10 mg/kg, iv administered 10 mins prior to infarction measured after 10 mins (reference value: 0 ms); format: functional, Canis lupus familiaris, Heart
[11] = system: Canis familiaris; assay: Effect on cardiac conduction in anesthetized acute myocardial infarction dog model assessed as increase in QT duration at 2.5 mg/kg, iv administered 10 mins prior to infarction measured after 10 mins (reference value: 2 ms); format: functional, Canis lupus familiaris, Heart
[12] = system: Canis familiaris; assay: Effect on cardiac conduction in anesthetized acute myocardial infarction dog model assessed as increase in QT duration at 5 mg/kg, iv administered 10 mins prior to infarction measured after 10 mins (reference value: 2 ms); format: functional, Canis lupus familiaris, Heart
[13] = system: Canis familiaris; assay: Effect on cardiac conduction in anesthetized acute myocardial infarction dog model assessed as increase in QT duration at 10 mg/kg, iv administered 10 mins prior to infarction measured after 10 mins (reference value: 2 ms); format: functional, Canis lupus familiaris, Heart
[14] = system: Canis familiaris; assay: Reduction in heart rate in anesthetized acute myocardial infarction dog model at 2.5 mg/kg, iv administered 10 mins prior to infarction (reference value: 6 bpm); format: functional, Canis lupus familiaris
[15] = system: Canis familiaris; assay: Reduction in heart rate in anesthetized acute myocardial infarction dog model at 5 mg/kg, iv administered 10 mins prior to infarction (reference value: 6 bpm); format: functional, Canis lupus familiaris
[16] = system: Canis familiaris; assay: Reduction in heart rate in anesthetized acute myocardial infarction dog model at 10 mg/kg, iv administered 10 mins prior to infarction (reference value: 6 bpm); format: functional, Canis lupus familiaris
[17] = system: Canis familiaris; assay: Antiarrhythmic activity in anesthetized acute myocardial infarction dog model assessed as normal ECG complexes at 0.06 mg/kg, iv administered 10 mins prior to infarction measured during 1-hr postinfarction period (reference value: 19%); format: functional, Canis lupus familiaris, Heart; summary of the method: as §1
[18] = system: Canis familiaris; assay: Antiarrhythmic activity in anesthetized acute myocardial infarction dog model assessed as normal ECG complexes at 10 mg/kg, po administered 120 mins prior to infarction measured post-infarction; format: functional, Canis lupus familiaris, Heart
Summary of the method: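 Oral dosing 120 min before infarction in the same intracoronary tetrafluorohexachlorobutane arrhythmia model. Protection was read from ECG complexes after infarction, as the percentage that were normal.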

[19] = system: Canis familiaris; assay: Myocardial depressant activity in iv dosed anesthetized dog at higher doses; format: ADME, organism-based, Canis lupus familiaris, Myocardium; conditions: in vivo
[20] = system: Canis familiaris; assay: Hypotensive activity in iv dosed anesthetized dog at higher doses; format: ADME, organism-based, Canis lupus familiaris; conditions: in vivo
[21] = system: Canis familiaris; assay: Effect on cardiac conduction in anesthetized acute myocardial infarction dog model assessed as increase in PR interval at 0.025 mg/kg/min, iv administered as continuous infusion for 60 mins measured after 10 mins (reference value: 0 ms); format: functional, Canis lupus familiaris, Heart
[22] = system: Canis familiaris; assay: Effect on cardiac conduction in anesthetized acute myocardial infarction dog model assessed as increase in PR interval at 0.0125 mg/kg/min, iv administered as continuous infusion for 60 mins measured after 10 mins (reference value: 0 ms); format: functional, Canis lupus familiaris, Heart
[23] = system: Canis familiaris; assay: Effect on cardiac conduction in anesthetized acute myocardial infarction dog model assessed as increase in PR interval at 0.06 mg/kg/min, iv administered as continuous infusion for 60 mins measured after 10 mins (reference value: 0 ms); format: functional, Canis lupus familiaris, Heart
[24] = system: Canis familiaris; assay: Effect on cardiac conduction in anesthetized acute myocardial infarction dog model assessed as increase in PR interval at 0.03 mg/kg/min, iv administered as continuous infusion for 60 mins measured after 10 mins (reference value: 0 ms); format: functional, Canis lupus familiaris, Heart
[25] = system: Canis familiaris; assay: Effect on cardiac conduction in anesthetized acute myocardial infarction dog model assessed as increase in QT duration at 0.025 mg/kg/min, iv administered as continuous infusion for 60 mins measured after 10 mins (reference value: 2 ms); format: functional, Canis lupus familiaris, Heart
[26] = system: Canis familiaris; assay: Effect on cardiac conduction in anesthetized acute myocardial infarction dog model assessed as increase in QT duration at 0.0125 mg/kg/min, iv administered as continuous infusion for 60 mins measured after 10 mins (reference value: 2 ms); format: functional, Canis lupus familiaris, Heart
[27] = system: Canis familiaris; assay: Effect on cardiac conduction in anesthetized acute myocardial infarction dog model assessed as increase in QT duration at 0.06 mg/kg/min, iv administered as continuous infusion for 60 mins measured after 10 mins (reference value: 2 ms); format: functional, Canis lupus familiaris, Heart
[28] = system: Canis familiaris; assay: Effect on cardiac conduction in anesthetized acute myocardial infarction dog model assessed as increase in QT duration at 0.03 mg/kg/min, iv administered as continuous infusion for 60 mins measured after 10 mins (reference value: 2 ms); format: functional, Canis lupus familiaris, Heart
[29] = system: Canis familiaris; assay: Antiarrhythmic activity in anesthetized acute myocardial infarction dog model assessed as normal ECG complexes at 0.07 mg/kg, iv administered 10 mins prior to infarction measured during 1-hr postinfarction period (reference value: 19%); format: functional, Canis lupus familiaris, Heart; summary of the method: as §1
[30] = Canis lupus familiaris, Heart, iv, read-out: ED75

Row | SMILES | Activity [1] | Activity [2] | ED75 [3, 30] | Activity [4] | Activity [5] | other results
1 | CN(C)C(C)(C)c1ccc(C(F)(F)C(F)(F)c2ccccc2)cc1.Cl | 83% | 53% | 2.1 mg/kg | – | – | –
2 | CNC(C)(C)c1ccc(C(F)(F)C(F)(F)c2ccc(C)cc2)cc1.Cl | 67% | – | – | – | – | –
3 | Br.CNCc1cccc(C(F)(F)C(F)(F)c2ccccc2)c1CNC | 92% | 65% | 1.3 mg/kg | 61% | 30% | –
4 | Cl.NCc1ccccc1C(F)(F)C(F)(F)C(F)(F)c1ccccc1 | 83% | 68% | 1.8 mg/kg | – | 24% | –
5 | C=C[C@H]1CN2CC[C@H]1C[C@@H]2[C@@H](O)c1ccnc2ccc(OC)cc12 [QUINIDINE] | 25% | – | 9.4 mg/kg | – | – | Activity [6]: 89%; Activity [7]: 46%; Time [8]: 0 ms; Time [9]: 8 ms; Time [10]: 15 ms; Time [11]: 33 ms; Time [12]: 36 ms; Time [13]: 78 ms; Activity [14]: 21 bpm; Activity [15]: 24 bpm; Activity [16]: 31 bpm
6 | Cl.Nc1ccccc1C(F)(F)C(F)(F)c1ccccc1 | 10% | – | – | – | – | Activity [6]: 26%; ED75 ([3]; Canis lupus familiaris, Heart): inactive
7 | Cc1ccc(C(F)(F)C(F)(F)c2ccc(C(C)(C)N)cc2)cc1.Cl | 88% | 75% | 1.4 mg/kg | – | 52% | Activity [17]: 15%
8 | CNC(C)(C)c1ccc(C(F)(F)C(F)(F)c2ccccc2)cc1.Cl | 99% | 86% | 0.5 mg/kg | 65% | 68% | Activity [18]: >=80%; Activity [17]: 27%
9 | CNC(C)c1ccccc1C(F)(F)C(F)(F)c1ccccc1.O=C(O)/C=C\C(=O)O (stereo unspecified) | 88% | 91% | 0.88 mg/kg | 59% | 35% | –
10 | CNCc1ccccc1C(F)(F)C(F)(F)c1ccccc1.Cl | 93% | – | 0.84 mg/kg | 73% | 38% | –
11 | NCc1ccccc1C(F)(F)C(F)(F)c1ccc(F)cc1 | 74% | 52% | 3 mg/kg | – | 20% | –
12 | Cc1c(CN)cccc1C(F)(F)C(F)(F)c1ccccc1.Cl | 49% | – | – | – | – | –
13 | Br.FC(F)(c1ccccc1)C(F)(F)c1cccc2c1CNC2 | 51% | – | 7 mg/kg | – | – | Activity [7]: 71%
14 | CC(N)c1ccccc1C(F)(F)C(F)(F)c1ccccc1.O=C(O)/C=C\C(=O)O (stereo unspecified) | 87% | 82% | 1.3 mg/kg | 43% | – | –
15 | Cl.NCc1ccc(C(F)(F)C(F)(F)c2ccccc2)cc1 | 37% | – | – | – | – | –
16 | Br.FC(F)(c1ccccc1)C(F)(F)c1cccc(CNCc2ccccc2)c1CNCc1ccccc1 | 99% | 98% | 0.64 mg/kg | 65% | – | –
17 | O=C1NC(=O)C(c2ccccc2)(c2ccccc2)N1 [PHENYTOIN] | 17% | – | – | – | – | Activity [7]: 40%; Time [8]: 10 ms; Time [9]: 8 ms; Time [11]: 5 ms; Time [12]: 3 ms; Activity [14]: 11 bpm; Activity [15]: 13 bpm; Activity [19]: Toxic; Activity [20]: Toxic
18 | CNC(C)c1ccccc1C(F)(F)C(F)(F)c1ccccc1.O=C(O)C(O)C(O)C(=O)O (single isomer, unassigned; (-)) | – | – | – | – | 44% | Activity ([4]; 0.5 mg/kg): 84%; ED75 [3]: 0.48 mg/kg
19 | Cl.FC(F)(c1ccccc1)C(F)(F)c1ccccc1CNCc1ccccc1 | – | – | 0.84 mg/kg | 74% | 23% | –
20 | CC(O)C(=O)O.NCc1ccccc1C(F)(F)C(F)(F)c1ccccc1CN | 71% | 59% | 2.5 mg/kg | 38% | – | –
21 | CNC(C)c1ccccc1C(F)(F)C(F)(F)c1ccccc1.O=C(O)C(O)C(O)C(=O)O (single isomer, unassigned; (+)) | – | 72% | – | – | – | Activity ([4]; 0.5 mg/kg): 26%; ED75 [3]: 2 mg/kg
22 | CC(N)c1ccc(C(F)(F)C(F)(F)c2ccccc2)cc1.Cl (stereo unspecified) | 80% | 25% | 4 mg/kg | – | – | –
23 | Cl.NCCc1ccccc1C(F)(F)C(F)(F)c1ccccc1 | 88% | – | 2 mg/kg | 27% | – | –
24 | NCc1cc(F)ccc1C(F)(F)C(F)(F)c1ccccc1 | – | – | 0.5 mg/kg | 48% | – | –
25 | CN(C)Cc1ccccc1C(F)(F)C(F)(F)c1ccccc1.Cl | 61% | – | 4.8 mg/kg | – | – | Activity [7]: 75%
26 | CCN(CC)CC(=O)Nc1c(C)cccc1C [LIDOCAINE] | – | – | – | – | – | Time [21]: 2 ms; Time [22]: 0 ms; Time [23]: 0 ms; Time [24]: 0 ms; Time [25]: 0 ms; Time [26]: 0 ms; Time [27]: 0 ms; Time [28]: 0 ms
27 | CC(C)(N)c1cccc(C(F)(F)C(F)(F)c2ccccc2)c1.Cl | 80% | 45% | 2.7 mg/kg | – | – | –
28 | CC(C)(N)c1ccc(C(F)(F)C(F)(F)c2ccccc2)cc1.Cl | 98% | 89% | 0.6 mg/kg | 75% | 50% | Activity [18]: >=80%; Activity [17]: 35%
29 | Cl.NCc1ccccc1C(F)(F)C(F)(F)c1ccccc1 | 98% | 91% | 0.2 mg/kg | 86% | 81% | Activity [29]: 58%; Activity [18]: >=80%
